# Screening data: PubChem, Sanford-Burnham Center for Chemical Genomics
# mIAP inh – inhibitors of mouse IAP, primary screen, biochemical, luminescence, uHTS | intestinal alkaline phosphatase [Mus musculus] | purified mouse IAP, CDP-Star luminescence, 30 min | inhibition, % at 10 µM | 330,000 compounds, 0.2% hits | AID 2806, 2010;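 active = inhibition of at least 40% at 10 µM in the primary screen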
# hIAP inh – human IAP inhibitors, primary screen, biochemical, luminescence, uHTS | Intestinal-type alkaline phosphatase (Homo sapiens), P09923 | purified IAP, CDP-Star luminescence, 30 min | inhibition, % at 10 µM | 330,000 compounds, 0.12% hits | AID 2544, 2010;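 active = inhibition reaching a set limit with compound at 10 µM in the primary screen, cut at about 35% in these data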
# Target sequence (P09923 whole entry, looked up): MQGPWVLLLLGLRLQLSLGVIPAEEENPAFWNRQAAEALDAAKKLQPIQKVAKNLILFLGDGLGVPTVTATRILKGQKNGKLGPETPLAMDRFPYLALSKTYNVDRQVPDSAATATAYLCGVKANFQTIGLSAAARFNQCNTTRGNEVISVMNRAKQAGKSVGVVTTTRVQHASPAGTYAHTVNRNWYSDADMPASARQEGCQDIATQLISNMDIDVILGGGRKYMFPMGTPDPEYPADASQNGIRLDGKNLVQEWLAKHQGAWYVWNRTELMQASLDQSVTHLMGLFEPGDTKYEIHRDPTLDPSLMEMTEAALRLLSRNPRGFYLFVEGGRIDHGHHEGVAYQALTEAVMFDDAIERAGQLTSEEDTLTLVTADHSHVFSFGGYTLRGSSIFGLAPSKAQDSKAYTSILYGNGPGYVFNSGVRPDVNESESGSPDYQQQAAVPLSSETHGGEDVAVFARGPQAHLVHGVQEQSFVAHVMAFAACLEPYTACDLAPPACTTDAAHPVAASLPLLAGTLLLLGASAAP
# bIAP act – bovine intestinal alkaline phosphatase activators, primary screen, biochemical, bovine IAP, CDP-star luminescence. purified bovine IAP, 30 min; stronger effect = higher value; fold of DMSO-control signal, blank-subtracted. alkaline phosphatase, intestinal [Bos taurus]. activation factor at 20 µM. 200,000 compounds, 0.17% hits;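 active = activation factor of 2 or more at 20 µM, a signal rise over negative controls twice the positive control's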
# mIAP act – activators of mouse IAP, primary screen, biochemical, luminescence, uHTS | intestinal alkaline phosphatase [Mus musculus] | muIAP, CDP-Star luminescence, 30 min; stronger effect = higher value; 1 = vehicle-only enzyme signal, 0 = enzyme-free wells | activation factor at 10 µM | 330,000 compounds, 0.24% hits;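 active = activation factor of at least 2 at 20 µM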
#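 Assay system: mouse IAP enzyme / Compound: DMSO-dissolved test compounds / Timing: 30 min, room temperature / Measured by: luminescence from enzymatic CDP-Star hydrolysis / Control set: DMSO-only wells, enzyme-free buffer wells as negative control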
# hIAP activ – human IAP activators, primary screen, biochemical, luminescence, uHTS | 330,000 compounds, 0.16% hits | AID 2524, 2010 | purified human IAP, CDP-Star luminescence, 30 min; stronger effect = higher value; 1 = vehicle-only enzyme, 0 = enzyme-free background | activation factor at 10 µM;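 active = activation factor of the enzyme at least 2-fold when tested at 20 µM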
# bIAP inh – bovine intestinal alkaline phosphatase inhibitors, primary screen, selectivity assay for TNAP inhibitor project, biochemical, bovine IAP, CDP-star luminescence. 190,000 tested, under 10 active. purified bovine IAP, 30 min. alkaline phosphatase, intestinal [Bos taurus]. inhibition, % at 20 µM;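 active = over 50% inhibition of intestinal alkaline phosphatase at 20 µM in the single-dose screen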
#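 Incubation: 30 min reaction at room temperature / Material: purified bovine intestinal alkaline phosphatase (IAP) enzyme / Input: enzyme at 1/65,000,000 dilution / Dosing: 20 µM single dose / Signal: CDP-star luminescence signal / Reagent: CDP-star chemiluminescent phosphatase substrate, 30 µM final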
# mIAP inh conf – inhibitors of mouse IAP, confirmation, biochemical, luminescence, single concentration; inhibition, % at 10 µM; purified mouse IAP, CDP-Star luminescence, 30 min; shares compounds with mIAP inh; 11,000 compounds, 4.7% hits;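 active = inhibition of at least 40% at 10 µM in either of the two replicates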
# Numbers stand for hits; i = inactive; nt = no result shown. An excerpt weighted towards active compounds, which were near 0.79% of everything screened.
SMILES,mIAP inh,hIAP inh,bIAP act,mIAP act,hIAP activ,bIAP inh,mIAP inh conf
COc1ccc(C(=O)OCC(=O)NC2CCCCCC2)cc1OC,58,i,nt,i,i,nt,71
COc1c(-c2ccc(O)cc2)oc2cc(O)cc(O)c2c1=O,i,i,nt,i,i,nt,nt
O=C(NCc1cccnc1)c1cc2ccccc2oc1=O,i,i,i,i,i,i,nt
O=S1(=O)CCOCCN1Cc1ccc(Cl)cc1Cl,i,i,nt,i,i,nt,nt
O=C(N/N=C/c1ccc(O)c(O)c1O)/C(=C/c1ccc([N+](=O)[O-])cc1)NC(=O)c1ccccc1,55,i,i,i,i,i,60
NS(=O)(=O)c1ccc(-c2ccc(/C=C3\SC(=S)N(C4CCS(=O)(=O)C4)C3=O)o2)cc1 (stereo unspecified),80.2,i,nt,i,i,nt,87.4
O=S(=O)(c1cc(O)ccc1O)c1cccc2c(S(=O)(=O)c3cc(O)ccc3O)cccc12,64.9,i,nt,i,i,nt,57.9
Cc1ccc2[nH]c(=O)c(C(c3nnnn3CC3CCCO3)N3CCCc4ccccc43)cc2c1 (stereo unspecified),49.7,i,i,i,i,i,60.2
COc1ccccc1NS(=O)(=O)c1cccc(NC(=O)NCCCl)c1,i,i,nt,i,i,nt,nt
CC1CCN(C(=O)COC(=O)Cn2cnc3ccccc32)CC1,i,i,nt,i,i,nt,nt
COc1ccc(C[C@H]2CN3C(=NC[C@@H]3Cc3ccccc3)N2C[C@H](C)NC(=O)CCC2CCCCC2)cc1,i,i,nt,i,i,nt,nt
CCc1nnc(NC(=O)c2ccc3ccccc3n2)s1,i,i,i,i,i,i,nt
O=C(CCCN1C(=O)/C(=C/c2ccco2)SC1=S)Nc1cccc(C(=O)O)c1,64,i,nt,i,i,nt,71
N#Cc1c(SCC(=O)Nc2nc3ccc(Br)cc3s2)sc2c(O)cc(=O)[nH]c12,41,i,nt,i,i,nt,72
O=C1CSC(=S)N1/N=C/c1ccc(Cl)c([N+](=O)[O-])c1,50.5,i,nt,i,i,nt,48.0
O=C(CSc1ncn[nH]1)CSc1ncn[nH]1,46,i,i,i,i,i,48
Cc1ccc(C)c(S(=O)(=O)Nc2ccc(O)c(Sc3ncn[nH]3)c2)c1,75,i,nt,i,i,nt,82
Cc1cc(F)ccc1S(=O)(=O)Nc1ccc(O)c(Sc2ncn[nH]2)c1,70,i,nt,i,i,nt,66
O=C(Nc1ccc(F)cc1)Nc1cnccn1,i,i,nt,i,i,nt,nt
O=C(Nc1ccc(Br)cc1)NC1CCCCCCC1,i,i,nt,5,i,nt,i
Cc1cc(NS(=O)(=O)c2ccc(NC(=O)Nc3cccc(C(F)(F)F)c3)cc2)no1,i,i,nt,i,i,nt,nt
Cc1ccc2[nH]c(=O)c(C(c3nnnn3CC3CCCO3)N3CCc4ccccc4C3)cc2c1 (stereo unspecified),70.2,i,i,i,i,i,74.2
O=C(Nc1cccc(-c2cccc(Cl)c2)c1)C1CCN(Cc2ccccn2)CC1,i,i,nt,i,i,nt,nt
COc1cccc(NC(=O)Nc2cc(C(=O)O)ccc2C)c1,i,i,i,i,i,i,nt
C[C@H](CO)N1C[C@H](C)[C@@H](CN(C)S(=O)(=O)c2ccccc2)Oc2ccc(NC(=O)C3CC3)cc2C1=O,i,i,nt,i,i,nt,nt
CCCCOc1ccc(C(=O)NNC(=S)NC(=O)CC)cc1,nt,nt,i,nt,nt,i,nt
Oc1ccc(/C=N/N=C/c2ccc(O)c(O)c2)cc1O,60,i,nt,i,i,nt,64
